# Screening data from PubChem BioAssay.
# UHRF1 MBD2 ctr: human UHRF1 methylated DNA binding inhibitors | Q96T88 | UHRF1 binding to methylated oligo, TR-FRET | inhibition, % at 4.4 µM | 0.75% of 370,000 active;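 also: UHRF1 SRA domain binding a hemimethylated CpG hairpin DNA probe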
# DSG3 Ab inh: human desmoglein-3 autoantibody binding inhibition; P32926; DSG3-coupled beads, scFv-anti-DSG3-GFP binding, flow cytometry; stronger effect = lower value; binding (percent of control), % at 10 µM; 0.48% of 310,000 active;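 active = binding more than 3 SD below its plate's average and above zero; inconclusive = below that plate limit but binding exactly zero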;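 also: hits lower antibody fragment binding to DSG3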
# MBD2 inh: blocks human MBD2 binding to methylated DNA; Q9UBB5; TR-FRET, MBD2 binding to methylated oligonucleotide; inhibition, % at 4.4 µM; 0.31% of 370,000 active; in the data active = inhibition above about 13%
# Target sequence (Q9UBB5 whole entry, looked up): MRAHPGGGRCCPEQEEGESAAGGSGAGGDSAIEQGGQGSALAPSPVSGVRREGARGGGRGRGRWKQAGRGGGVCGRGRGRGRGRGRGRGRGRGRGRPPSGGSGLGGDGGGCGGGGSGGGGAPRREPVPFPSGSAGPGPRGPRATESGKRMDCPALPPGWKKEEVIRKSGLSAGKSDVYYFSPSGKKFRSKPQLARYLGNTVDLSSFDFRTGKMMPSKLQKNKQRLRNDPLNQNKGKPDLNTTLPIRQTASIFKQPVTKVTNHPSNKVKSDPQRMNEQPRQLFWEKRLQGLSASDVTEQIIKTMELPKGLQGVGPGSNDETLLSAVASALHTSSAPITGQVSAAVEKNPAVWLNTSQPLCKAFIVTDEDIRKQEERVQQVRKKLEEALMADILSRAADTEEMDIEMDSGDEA
# SUMO1-SIM PPI: SUMO1-SIM interaction modulation | P63165 | SUMO1 binding to a labelled peptide, TR-FRET, 1 h | inhibition, % at 20 µM | 0.33% of 360,000 active; in the data active = inhibition above about 37%
# DNMT1 block: DNMT1 (human) enzyme inhibition | DNMT1 molecular beacon, Hinp1I cleavage, fluorescence | inhibition (reported as % activation of signal), % at 10 µM | P26358 | AID 588458 | 0.83% of 360,000 active; in the data active = inhibition above about 50%
# HCV NS3 hel inh: blocks Hepatitis C virus NS3 helicase unwinding. NS3 helicase DNA unwinding, Cy5 molecular beacon fluorescence. 0.56% of 290,000 active. inhibition, % at 10.9 µM;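 active = inhibition above the mean of all tested compounds plus 3 SD, set per campaign, cut at about 35% in these data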
#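 Assay system: hepatitis C virus NS3 helicase domain fragment enzyme. Also added: annealed dual-labelled DNA beacon duplex, ATP-started. Timing: 1 h reaction at 25 °C, ATP-initiated. Technique: Cy5 fluorescence at 0 and 60 min, beacon hairpin quenching. Evaluation: % inhibition of unwinding. Replication: one well per compound.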
# UHRF1 ctr MBD2: UHRF1 methyl-oligo binding inhibition as MBD2 counter-screen; AID 720530; shares compounds with MBD2 inh; 25% of 1,000 active; UHRF1 binding to methylated oligonucleotide, TR-FRET; inhibition, % at 4.4 µM;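 also: UHRF1 SRA domain binding a labeled hemimethylated CpG hairpin DNA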
# MBD2 DBD conf: MBD2-DBD methyl-DNA binding inhibition, TR-FRET confirmation; shares compounds with MBD2 inh; TR-FRET MBD2-DBD binding to methylated oligonucleotide; inhibition, % at 4.4 µM; 26% of 1,000 active; AID 720531; in the data active = inhibition above about 14%
# Hits are given with their value; 0 = inactive; ? = inconclusive; - = no result shown. An excerpt weighted towards active compounds, which were near 2.5% of everything screened. Rule as the data show it, unless noted: active = inhibition above about 21%; inactive = the rest.
SMILES,UHRF1 MBD2 ctr,DSG3 Ab inh,MBD2 inh,SUMO1-SIM PPI,DNMT1 block,HCV NS3 hel inh,UHRF1 ctr MBD2,MBD2 DBD conf
C/C(=N/NC(=O)CSc1nc2ccccc2s1)c1ccncc1,0,-,0,0,0,0,-,-
O=C(Nc1ccc(Cl)c([N+](=O)[O-])c1)c1ccc2c(c1)OCCO2,0,0,0,0,0,0,-,-
COc1ccc(Br)c(C(=O)Nc2nc3ccccc3[nH]2)c1,0,-,36,0,0,0,0,0
CCN(C(=O)COC(=O)/C=C/c1cccc(Br)c1)C1CCS(=O)(=O)C1 (stereo not drawn),28.4,0,15.9,0,0,0,0,0
O=c1cc(-c2ccccc2Cl)oc2cccc(O)c12,0,0,0,0,0,0,-,-
CN(C)CCCNc1oc(/C=C/c2cccs2)nc1S(=O)(=O)c1ccccc1,0,0,0,0,0,0,-,-
COCCCn1c(C)csc1=Nc1cccnc1,0,0,0,0,0,0,-,-
COc1ccc(/C=N/NC(=O)c2ccccc2OC)cc1COc1ccccc1[N+](=O)[O-],0,-,0,0,0,0,-,-
CCN(CC)S(=O)(=O)c1ccc(N2CCOCC2)c(NC(=O)c2ccc(F)cc2)c1,0,0,0,0,0,0,-,-
COc1ccc(/C=C2/SC(=S)N(n3c(C)ccc3C)C2=O)cc1,21.8,0,13.5,0,0,0,0,0
OCC(CO)(CO)N=Cc1c(O)ccc2ccccc12,0,0,0,0,0,0,-,-
O=C(N=C1SC2CS(=O)(=O)CC2N1CCc1ccccc1)C1CCCCC1 (stereo not drawn),0,0,86,0,0,0,0,0
O=c1cc(Br)c(O)c(Br)cc1Br,39,0,14,0,0,-,0,0
CC(=O)Cc1nsc(NC(=O)c2ccc(COc3ccccc3Cl)o2)n1,0,0,0,0,0,0,-,-
COc1ccc(OC)c(/C(O)=C/C(=O)C(=O)Nc2ccccc2OC)c1,0,-,14.7,0,0,0,0,0
COc1ccc(/C=C2\SC(=Nc3ccccc3)NC2=O)cc1,-,-,-,-,-,0,-,-
COc1ccc(OC)c(NC(=O)C2CC(=O)N(c3ccccc3)C2)c1 (stereo not drawn),0,0,15,0,0,0,0,0
Cc1ccc(C(=O)NCC(=O)NC2CCC(C)CC2)s1 (stereo not drawn),0,0,98,0,0,-,0,0
Cn1c(=O)c2cc(NC(=O)NCCc3ccccc3)ccc2n1Cc1cccc(C(F)(F)F)c1,0,-,0,0,0,-,-,-
CCCn1nnc(NC(=O)COc2ccc(Cl)cc2)n1,23.3,0,14.2,0,0,0,0,0
Cc1onc(-c2ccccc2Cl)c1C(=O)N1CCC(Cc2ccccc2)CC1,29.4,0,15.8,0,0,0,0,0
COc1ccc(-c2cc(-c3ccccc3)c(C#N)c(=S)[nH]2)cc1,0,0,21,0,0,0,0,0
CCOC(=O)N1CCN(C(=O)C2CCC(=O)N(Cc3ccc(Cl)cc3)C2)CC1 (stereo not drawn),0,0,0,0,0,0,-,-
C[C@@H]1CN([C@@H](C)CO)C(=O)CCCn2nncc2CO[C@H]1CN(C)C(=O)Nc1ccccc1C(F)(F)F,0,0,0,0,0,-,-,-
CCOC(=O)c1[nH]ncc1CN1CCCC(C(=O)c2cccc3ccccc23)C1 (stereo not drawn),23.6,0,14.3,0,0,0,0,0
CCCCCCN1CCN(C2CN(Cc3cn(Cc4ccccc4)nn3)S(=O)(=O)C2)CC1 (stereo not drawn),0,-,0,0,-,-,-,-
Cc1cc(=O)n(C2CCS(=O)(=O)C2)[nH]1 (stereo not drawn),0,0,14,0,0,0,0,0
CCN(CC)CCn1c2c(c(SCC(=O)Nc3ccc(F)c(F)c3)nc1=O)CCC2,0,0,0,0,0,-,-,-
COc1cccc(-c2cc(C(=O)NC3CCCC3)no2)c1,0,0,16.3,0,0,0,0,0
CCc1cc(=O)[nH]c(SCCc2ccccc2)n1,-,0,-,0,0,0,-,-
